Assay outcomes deposited in PubChem by Johns Hopkins Ion Channel Center.
KCNK3 inh = human KCNK3 channel inhibitors, primary screen, CHO cells, FluxOR thallium flux, B-score; FluxOR fluorescence; hits give low values; 340,000 compounds, 0.84% hits; Potassium channel subfamily K member 3 (Homo sapiens), O14649; B-score at 10 µM;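 active = B-score under library mean minus 4 SD, starting fluorescence ratio at most library mean plus 5 SD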;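 also: more negative B-score means stronger inhibition of thallium flux through KCNK3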
KCNQ1 block = inhibitors of human KCNQ1 channel, primary screen, cell-based, thallium flux, high-throughput; Potassium voltage-gated channel subfamily KQT member 1 (Homo sapiens), P51787; CHO-K1 KCNQ1, FluxOR thallium flux fluorescence; hits give high values; B-score at 10 µM; 310,000 compounds, 1.3% hits; AID 2642, 2010;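 active = compounds whose thallium flux B-score, printed positive for inhibition, exceeds three library SD while starting fluorescence stays within three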;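 also: channel opened by potassium depolarization with thallium stimulus after 20 min compound exposure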
KCNK9 block = KCNK9 potassium channel inhibitors, primary screen, HEK293 cells, thallium flux | 310,000 compounds, 1.2% hits | FluxOR thallium flux fluorescence; hits give low values | AID 488922, 2010 | B-score at 10 µM | Potassium channel subfamily K member 9 (Homo sapiens), Q9NPC2;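 active = ratio B-score over 3 SD below the library mean, with starting fluorescence within 5 SD of its mean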;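 also: negative B-score means less thallium flux so channel inhibition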
hERG rescue = hERG rescue from dofetilide block, primary screen, cell-based, CHO-hERG, FluxOR thallium flux, dofetilide IC70 | dofetilide IC70 present | activation (rescue from dofetilide block), less the hit threshold, % at 10 µM | 310,000 compounds, 0.51% hits | AID 1511, 2009;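 active = activation above the mean of controls blocked by dofetilide plus 5 SD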;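 also: thallium influx through hERG after potassium depolarization seen as dye fluorescence rise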
Target sequence (Q12809 whole entry, looked up): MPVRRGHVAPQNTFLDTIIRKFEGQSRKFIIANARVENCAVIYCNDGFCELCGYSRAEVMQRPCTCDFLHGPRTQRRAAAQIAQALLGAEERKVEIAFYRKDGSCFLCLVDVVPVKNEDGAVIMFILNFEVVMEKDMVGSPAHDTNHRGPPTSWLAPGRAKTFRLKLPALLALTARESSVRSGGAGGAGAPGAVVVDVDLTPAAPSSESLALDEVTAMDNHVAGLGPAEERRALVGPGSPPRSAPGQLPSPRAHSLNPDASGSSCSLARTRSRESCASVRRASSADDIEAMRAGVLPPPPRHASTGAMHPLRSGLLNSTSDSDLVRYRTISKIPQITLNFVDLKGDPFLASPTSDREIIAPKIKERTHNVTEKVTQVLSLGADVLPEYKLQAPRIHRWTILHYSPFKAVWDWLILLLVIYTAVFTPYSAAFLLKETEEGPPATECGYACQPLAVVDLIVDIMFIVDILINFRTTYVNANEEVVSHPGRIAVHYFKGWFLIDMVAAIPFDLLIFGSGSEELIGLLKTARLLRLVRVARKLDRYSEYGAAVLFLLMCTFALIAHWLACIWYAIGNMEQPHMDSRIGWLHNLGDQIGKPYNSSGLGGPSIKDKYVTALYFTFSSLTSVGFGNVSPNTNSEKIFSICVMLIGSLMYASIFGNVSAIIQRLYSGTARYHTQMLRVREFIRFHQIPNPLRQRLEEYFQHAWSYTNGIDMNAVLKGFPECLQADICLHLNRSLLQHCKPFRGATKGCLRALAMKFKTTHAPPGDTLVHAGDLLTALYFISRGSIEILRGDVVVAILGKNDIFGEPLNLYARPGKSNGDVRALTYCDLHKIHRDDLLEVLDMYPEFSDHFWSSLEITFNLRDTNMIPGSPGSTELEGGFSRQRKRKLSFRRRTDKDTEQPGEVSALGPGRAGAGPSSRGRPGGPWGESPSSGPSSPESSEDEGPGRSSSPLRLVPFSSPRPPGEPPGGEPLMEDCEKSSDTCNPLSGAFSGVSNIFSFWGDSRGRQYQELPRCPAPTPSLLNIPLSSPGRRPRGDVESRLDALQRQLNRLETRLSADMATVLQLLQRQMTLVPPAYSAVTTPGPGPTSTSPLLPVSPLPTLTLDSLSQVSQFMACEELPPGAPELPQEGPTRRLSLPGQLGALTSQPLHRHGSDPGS
Kir21 block = inhibitors of mouse Kir2.1 inward-rectifier potassium channel; 310,000 compounds, 0.85% hits; HEK293-Kir2.1, FluxOR thallium flux fluorescence; hits give low values; AID 1672, 2009; B-score at 10 µM; Inward rectifier potassium channel 2 (Mus musculus), P35561;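 active = fluorescence ratio B-score at or below minus 3 SD of library scores, with starting-brightness B-score within 2 SD, cut at about -4.2 in these data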;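 also: channel flux triggered by added potassium and thallium sulfate stimulus; B-score of peak minus minimum fluorescence over baseline after thallium stimulus; more negative B-score means stronger Kir2.1 block with less thallium influx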
KCNQ1 act = potentiators or activators of KCNQ1 channel, primary screen, cell-based, thallium flux, high-throughput; Potassium voltage-gated channel subfamily KQT member 1 (Homo sapiens), P51787; 310,000 compounds, 0.35% hits; CHO-K1 KCNQ1, thallium flux FluxOR fluorescence; hits give high values; AID 2648, 2010; B-score at 10 µM;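 active = fluorescence ratio B-score, a plate-corrected score, at least three library SD, with initial intensity B-score within 5 SD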
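System: CHO-K1 cells stably expressing KCNQ1 / Medium: assay buffer for compound exposure, DMSO matched across wells / Reagent: thallium- and potassium-containing depolarizing buffer / Compound: one concentration, matched DMSO / Incubation: 20 min compound pretreatment at room temperature / Measured by: kinetic FluxOR fluorescence, 10 s baseline plus 110 s post-stimulus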
KCNK9 block conf = KCNK9 potassium channel inhibitors, confirmation, HEK293 cells, thallium flux, duplicate; inhibition, % at 10 µM; FluxOR thallium flux fluorescence; AID 492992, 2010; 4,900 compounds, 43% hits; shares compounds with KCNK9 block;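 active = thallium signal inhibited by more than 5 SD of the compound-free buffer control wells, on both duplicate plates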;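 also: 0% = assay buffer control wells without compound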
Kir2-1 spec = mouse Kir2.1 channel inhibition, confirmation, selectivity assay for KCNK9 modulator project, cell-based, HEK293, thallium flux. AID 492993, 2010. 4,900 compounds, 4% hits. inhibition, % at 10 µM. shares compounds with KCNK9 block. Kir2.1 cells, FluxOR thallium flux fluorescence;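 active = thallium signal drop more than 5 SD beyond the mean of the no-compound control wells, seen in both duplicate plates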;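 also: signal is fluorescence rise after thallium addition divided by baseline fluorescence; plate controls were assay buffer only for no effect and full block by chlorpromazine control for full effect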
KCNK9 uninduced = thallium flux in non-induced HEK293 cells, confirmation, counter-screen for KCNK9 inhibitor project, cell-based, second counter screen, non-induced KCNK9-HEK293. 4,900 compounds, 40% hits. FluxOR thallium flux. shares compounds with KCNK9 block. inhibition, % at 10 µM;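 active = thallium signal drop beyond 5 SD of the untreated control mean, on both duplicate plates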;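 also: plate controls were buffer only IC0 wells for no effect and SID17386958 at its maximal inhibitory level for full effect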
Numbers without * were called inactive; i = inactive; . = no result shown. Most compounds without a hit are left out; they make up all but 3.7% or so of the library.

SMILES	KCNK3 inh	KCNQ1 block	KCNK9 block	hERG rescue	Kir21 block	KCNQ1 act	KCNK9 block conf	Kir2-1 spec	KCNK9 uninduced
O=C(/C=C/c1ccccc1Cl)N(c1ccccn1)C1CCCCC1	i	i	-12*	-7	-0.14	i	58%*	i	32%*
S=c1[nH]nc(-c2cc3c(s2)-c2ccccc2CC3)o1	i	i	i	134*	2.2	71*	i	i	i
CC(C)=CCc1c(-c2ccc(O)cc2O)oc2c3c(cc(O)c2c1=O)OC(C)(C)C=C3	.	i	i	-9	0.67	i	i	i	i
Cc1ccc(CNCc2cc(Cl)ccc2O)cc1	i	.	.	.	.	.	.	.	.
Cc1ccc(NCc2nnc(SCc3ccc(C#N)cc3)n2Cc2ccco2)c(C)c1	i	i	-19*	-15	0.34	i	66%*	i	36%*
C[C@H](CO)N1C[C@H](C)[C@@H](CN(C)S(C)(=O)=O)Oc2c(NC(=O)c3ccncc3)cccc2C1=O	i	.	.	.	.	.	.	.	.
O=C(Nc1ccc(F)cc1)Nc1ccccc1NS(=O)(=O)c1cccs1	i	i	i	-11	-0.1	i	.	.	.
O=C(CNC(=O)c1ccccc1)OCc1nnc(-c2ccccc2)o1	i	i	i	-15	-0.23	i	.	.	.
CC1CCN(C(=O)COC(=O)c2ccc(F)c(S(=O)(=O)N3CCOCC3)c2)CC1	i	i	i	-5	-0.59	i	i	i	i
CC1CCC(C(C)C)C(OC(=O)COC(=O)c2ccc(N)cc2)C1 (centres undefined)	i	i	i	-3	0.59	i	i	i	i
CC(C)(C)n1nnnc1C(c1cccnc1)N(Cc1ccccc1)Cc1cccs1 (centres undefined)	i	i	-13*	-8	0.2	i	46%*	i	52%*
CCOC(=O)[C@@H]1[C@H]2COc3ccccc3[C@@H]2N2C(=O)N(c3cccc(Cl)c3)C(=O)[C@]12C	i	i	i	-7	-0.02	i	.	.	.
C=CC[C@@H](CC(=O)N[C@H](CO)Cc1ccccc1)C(=O)N[C@H](COC(=O)[C@@H](CC=C)Cc1ccc(F)cc1)Cc1ccccc1	i	.	.	.	.	.	.	.	.
COc1cccc(NC(=O)CN(C)C(C)C(=O)N2CCCCC2)c1 (centres undefined)	i	.	.	.	.	.	.	.	.
COc1ccc(N2CCN(C(=S)Nc3ccccc3OC)CC2)cc1	i	i	i	-8	-0.37	i	.	.	.
N#Cc1c(-c2ccccc2)nc(SCC(=O)N2c3ccccc3Sc3ccccc32)[nH]c1=O	i	i	i	-38	1.2	i	i	i	25%*
CCN(CC)c1ccc(/C=N/N2CCN(Cc3ccccc3)CC2)c(O)c1	i	i	i	-11	-0.14	i	i	i	i
O=[N+]([O-])c1ccccc1C(O)Cc1ccccn1 (centres undefined)	i	.	.	.	.	.	.	.	.
COc1ccc(C2Nc3cc(OC)ccc3-n3cccc32)cc1 (centres undefined)	i	i	i	-10	0.43	i	i	i	i
